Test [1] deals with HEp-2. The test is described as follows: Cytotoxicity against human Hep2 cells by MTT assay. Type of test: functional, cell-based. A general note: Formazan colour is commonly taken as a measure of viable cells.
Test [2] relates to HeLa. Kind of test: Cytotoxicity against human HeLa cells by MTT assay. Type of test: functional, cell-based.
A short description of test [3]: Cytotoxicity against human Doay cells by MTT assay. It is filed as functional, cell-based.
A short description of test [4]: Antiinflammatory activity against FMLP/CB stimulated human neutrophils assessed as inhibition of superoxide anion generation relative to control. Type of test: functional, cell-based. As to conditions: Neutrophil. The method in brief:
(§1)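 Human neutrophils were isolated by dextran sedimentation and Ficoll centrifugation. Cells were given 0.5 mg/mL ferricytochrome c and 1 mM Ca2+, equilibrated 2 min at 37 °C, then treated with compound for 5 min. CB (1 µg/mL) was added 3 min before 100 nM FMLP for 10 min. Superoxide was measured as SOD-inhibitable ferricytochrome c reduction. Mean ± SEM, n = 3.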

Test [5] relates to WiDr. Kind of test: Cytotoxicity against human WiDr cells by MTT assay. It is filed as functional, cell-based.
The nature of test [6]: Antiinflammatory activity against FMLP/CB stimulated human neutrophils assessed as inhibition of elastase release relative to control. Type of test: functional, cell-based. Conditions: Neutrophil. The method in brief:
(§2)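 Neutrophils were supplemented with 100 µM MeO-Suc-Ala-Ala-Pro-Val-p-nitroanilide at 6 × 10^5/mL, equilibrated 2 min at 37 °C, then given compound for 5 min. They were activated with FMLP (100 nM)/CB (0.5 µg/mL), and A405 was followed continuously. The initial rate is expressed relative to the FMLP/CB-activated DMSO control. Mean ± SEM, n = 3.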

Test [7] can be described thus: Antiinflammatory activity against FMLP/CB stimulated human neutrophils assessed as inhibition of superoxide anion generation at 10 ug/mL relative to control. Type of test: functional. As to conditions: Neutrophil. The method in brief:
as §1

Test [8] can be described thus: Antiinflammatory activity against FMLP/CB stimulated human neutrophils assessed as inhibition of elastase release at 10 ug/mL relative to control. Type of test: functional. Conditions: Neutrophil. The method in brief: as §2

Broadly, the IC50 is the concentration at which inhibition is half-maximal. The term inhibition denotes the change of the read-out against control, counted positive when it falls.

≈ marks a conversion by molar mass, not a printed value.

On to `C=C1C[C@H](OC(C)=O)[C@H](OC(C)=O)[C@]2(C)[C@@H](OC(C)=O)CC/C(C)=C\[C@@H]3OC(=O)[C@H](C)[C@@]3(O)[C@@H](OC(C)=O)[C@@H]12` (relative stereo) [FRAJUNOLIDE E], for which the IC50 in test [1] was > 20 µg/mL; in test [2] it was > 20 µg/mL; in test [3], > 20 µg/mL; in test [4] it was 17.5 µg/mL (≈ 31.8 µM); in test [5] it was > 20 µg/mL; in test [6], 27.4 µg/mL (≈ 49.8 µM).
As to `C=C1C[C@H](OC(C)=O)[C@H](OC(C)=O)[C@]2(C)[C@@H](OC(C)=O)C[C@@]3(O)O[C@]4([C@@H](C)C(=O)O[C@H]4[C@@H](Cl)C3=C)[C@@H](OC(C)=O)[C@@H]12` (relative stereo) [FRAJUNOLIDE F], the IC50 in test [1], in test [2], in test [3] and in test [5] was > 20 µg/mL each time. In addition, the values for the inhibition at 10 µg/mL in test [7] and in test [8] were 7.4% and 10.4%, respectively.
Turning to `C=C1/C=C\[C@H](OC(=O)COC(=O)CC(C)C)[C@@]2(C)[C@@H](OC(C)=O)CC[C@]3(CO3)[C@@H]2[C@H](OC(C)=O)[C@]2(O)[C@@H](C)C(=O)O[C@H]2[C@H]1Cl` (relative stereo) [FRAJUNOLIDE G], the IC50 in test [1], in test [2], in test [3] and in test [5] was > 20 µg/mL throughout. Besides, the inhibition at 10 µg/mL was -7.5% in test [7] and 8.3% in test [8].
For the molecule `C=C1C[C@H](OC(C)=O)[C@H](OC(C)=O)[C@]2(C)[C@@H](OC(C)=O)/C=C/C(=C)[C@H](Cl)[C@@H]3OC(=O)[C@H](C)[C@@]3(O)[C@@H](OC(C)=O)[C@@H]12` (relative stereo) [FRAJUNOLIDE H], the IC50 in test [1], in test [2], in test [3] and in test [5] was > 20 µg/mL throughout. Besides, the inhibition at 10 µg/mL is -1.9% in test [7] and 0.1% in test [8].
In the case of `C=C1/C=C/[C@H](OC(C)=O)[C@@]2(C)[C@@H](OC(C)=O)[C@@H](OC(C)=O)C[C@]3(CO3)[C@@H]2[C@H](OC(C)=O)[C@]2(O)[C@@H](C)C(=O)O[C@H]2[C@H]1Cl` (relative stereo) [FRAJUNOLIDE I], the IC50 in test [1], in test [2], in test [3] and in test [5] was > 20 µg/mL each time. Moreover, the inhibition at 10 µg/mL in test [7] is -10.3%; in test [8] it was 18.2%.
`C=C1[C@@H]2[C@H](OC(C)=O)[C@@]3(O)[C@H](/C=C(/C)CC[C@H](OC(C)=O)[C@@]2(C)[C@@H](OC(C)=O)C[C@H]1OC(=O)CC)OC(=O)[C@@H]3C` (relative stereo) [FRAJUNOLIDE J]: the IC50 in test [1], in test [2], in test [3] and in test [5] was > 20 µg/mL each time. Further, the inhibition at 10 µg/mL in test [7] worked out at 20.1%; in test [8] it was 19.9%.
For `C=C1CC[C@H](OC(C)=O)[C@]2(C)[C@@H](OC(=O)COC(=O)CC(C)C)/C=C\C(=C)[C@H](Cl)[C@@H]3OC(=O)[C@H](C)[C@@]3(O)[C@@H](OC(C)=O)[C@@H]12` (relative stereo) [FRAJUNOLIDE K], the IC50 in test [1], in test [2], in test [3] and in test [5] was > 20 µg/mL each time. Also, the figures for the inhibition at 10 µg/mL in test [7] and in test [8] were 2.4% and 8%, respectively.
Regarding `CC[C@@]1(O)C(=O)OCc2c1cc1n(c2=O)Cc2cc3ccccc3nc2-1` [CAMPTOTHECIN], the IC50 in test [1] is 0.02 µg/mL (≈ 0.0574 µM); in test [2], 0.19 µg/mL (≈ 0.545 µM); in test [3] it was 0.08 µg/mL (≈ 0.23 µM); in test [5] it was 0.07 µg/mL (≈ 0.201 µM).
Consider `O=c1c(-c2ccc(O)cc2)coc2cc(O)cc(O)c12` [GENISTEIN], for which the inhibition at 10 µg/mL in test [7] turned out to be 65%; in test [8] it was 51.6%.

For the origin of these results see ChEMBL document CHEMBL1156664, “Frajunolides E-K, briarane diterpenes from Junceella fragilis” (J Nat Prod, 2008).
